Measured values as given in ChEMBL document CHEMBL5214966, “Discovery of BT8009: A Nectin-4 Targeting Bicycle Toxin Conjugate for the Treatment of Cancer” (J Med Chem, 2022).
≈ marks a conversion by molar mass, not a printed value. Calls of active or inactive are those of the source. No cut-off for these calls is given here. *1 amine or outer side, *2 acyl side, *3 side chain or, on linkers, in order; H or OH if unused. Where a SMILES comes first, the peptide text is derived from it. Bridges are numbered along the chain shown (N, C = ends). [ ]: non-standard residue; d: D form. TATA = O=C(CC[*:1])N1CN(C(=O)CC[*:2])CN(C(=O)CC[*:3])C1

Tests used:
Nectin-4 = target: T1, Nectin-4 (Homo sapiens, UniProt Q96NY8); assay: Displacement of tracer from C-terminal FLAG-tagged human Nectin-4 (32 to 349 residues) expressed in baculovirus infected sf9 cells assessed as inhibition constant measured at 5 to 10 mins interval for 60 mins by fluorescence polarization assay
T1 sequence (Q96NY8 whole entry): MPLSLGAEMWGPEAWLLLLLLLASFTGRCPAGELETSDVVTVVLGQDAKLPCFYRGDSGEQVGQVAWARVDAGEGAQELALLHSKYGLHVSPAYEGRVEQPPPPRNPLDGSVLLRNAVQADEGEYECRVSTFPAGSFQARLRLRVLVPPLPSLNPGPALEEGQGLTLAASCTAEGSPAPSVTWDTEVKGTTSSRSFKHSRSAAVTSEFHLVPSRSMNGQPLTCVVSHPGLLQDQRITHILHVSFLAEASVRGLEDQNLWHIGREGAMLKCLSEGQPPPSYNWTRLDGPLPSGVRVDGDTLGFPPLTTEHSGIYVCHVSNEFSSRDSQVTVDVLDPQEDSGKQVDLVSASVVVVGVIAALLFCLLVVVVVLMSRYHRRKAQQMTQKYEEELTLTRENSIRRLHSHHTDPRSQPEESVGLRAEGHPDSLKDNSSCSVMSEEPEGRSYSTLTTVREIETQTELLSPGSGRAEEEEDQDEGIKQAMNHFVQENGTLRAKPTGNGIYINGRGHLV

[1] = Stability in human plasma assessed as half life measured upto 24 hrs by LC-MS/MS analysis; format: ADME, cell-free
[2] = Thermodynamic solubility of the compound in phosphate buffer at pH 7.4; format: physicochemical; settings: read-out: Therm_solubility
Method in brief: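 Thermodynamic solubility measured in phosphate buffer at pH 7.4, expressed in mg/mL.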

[3] = Stability in mouse plasma assessed as half life measured upto 24 hrs by LC-MS/MS analysis; format: ADME, cell-free
[4] = Plasma protein binding in human LC/MS/MS analysis; format: ADME, cell-free; settings: read-out: PPB (converted)
[5] = Clearance in mouse plasma at 3 mg/kg, iv administered as bolus injection; format: ADME, organism-based
Method in brief: (§1)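 Mouse pharmacokinetics after a single 3 mg/kg IV bolus. Terminal half-life, plasma clearance (mL/min/kg) and steady-state volume of distribution (L/kg) were derived from plasma levels.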

MDA-MB-468 [6] = assay: Antitumor activity against human MDA-MB-468 cells xenografted in Balb/c mouse model assessed as tumor regression 5 mg/kg, iv administered as bolus injection once weekly for 18 days and measured upto 42 days; format: functional, organism-based; settings: time <= 42.0 day
Method in brief: (§2)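 Dosing regimens were 3 mg/kg once weekly, 3 mg/kg twice weekly, or 5 mg/kg once weekly. Dosing ran 18 days. After dosing stopped, the 5 mg/kg once-weekly group was followed to day 42. Read-out was tumour growth/regression.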

MDA-MB-468 [7] = assay: Antitumor activity against human MDA-MB-468 cells xenografted in Balb/c mouse model assessed as tumor regression at 3 mg/kg, iv twice weekly or 5 mg/kg, iv once weekly administered as bolus injection for 18 days; format: functional, organism-based; settings: dose 3-5 mg/kg, time 18.0 day; method in brief: as §2
MDA-MB-468 [8] = assay: Antitumor activity against human MDA-MB-468 cells xenografted in Balb/c mouse model assessed as tumor regression at 3 mg/kg, iv administered as bolus injection once weekly for 18 days; format: functional, organism-based; settings: time 18.0 day; method in brief: as §2
[9] = Plasma protein binding in mouse by LC/MS/MS analysis; format: ADME, cell-free; settings: read-out: PPB (converted)
[10] = Half life in mouse at 3 mg/kg, iv administered as bolus injection; format: ADME, organism-based; settings: in vivo; method in brief: as §1
[11] = Toxicity in Balb/c mouse assessed as drug tolerability at 3 to 5 mg/kg, iv administered as bolus injection measured upto 42 days; format: organism-based; settings: in vivo, 1008 h, dose 3-5 mg/kg, time < 42 day
Method in brief: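 Doses were 3 mg/kg once or twice weekly and 5 mg/kg once weekly over 18 days, with one group monitored to day 42.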

[12] = Volume of distribution at steady state in mouse at 3 mg/kg, iv administered as bolus injection; format: ADME, organism-based; settings: in vivo, read-out: Vdss; method in brief: as §1

Row | SMILES | Ki (Nectin-4) | half-life [1] | solubility thermodynamic [2] | half-life [3] | fraction unbound [4] | clearance [5] | Activity (MDA-MB-468 [6]) | Activity (MDA-MB-468 [7]) | Activity (MDA-MB-468 [8]) | fraction unbound [9] | half-life [10] | Activity [11] | Vd [12]
1 | CC[C@H](C)[C@@H]1NC(=O)[C@@H]2CCCN2C(=O)[C@H](Cc2c[nH]c3ccccc23)NC(=O)[C@H](CO)NC(=O)[C@H](Cc2c[nH]c3ccccc23)NC(=O)[C@H](CC(N)=O)NC(=O)[C@H](CCCCN)NC(=O)[C@H](CCSC)NC(=O)[C@@H]2CSCCC(=O)N3CN(CN(C3)C(=O)CCSC[C@@H](NC(C)=O)C(=O)N3CCC[C@H]3C(=O)N[C@@H](Cc3ccccc3)C(=O)NCC(=O)N2)C(=O)CCSC[C@@H](C(=O)N[C@H](C(=O)N[C@@H](CC(N)=O)C(=O)N[C@@H](CCCCN)C(N)=O)[C@@H](C)O)NC(=O)[C@H](Cc2c[nH]c3ccccc23)NC1=O (Ac-[dC]PFGCMKNWSWPIWCTNK-NH2; linker 1-5-15 via TATA) | 0.0135 µM | > 24 h | 4400 µg/mL (≈ 1770 µM) | 2.2 h | – | – | – | – | – | – | – | – | –
2 | CC[C@H](C)[C@@H]([C@H](CC(=O)N1CCCC1[C@@H](OC)[C@H](C)C(=O)N[C@@H](C)[C@H](O)c1ccccc1)OC)N(C)C(=O)[C@@H](NC(=O)[C@H](C(C)C)N(C)C(=O)OCc1ccc(NC(=O)[C@H](CCCNC(N)=O)NC(=O)[C@@H](NC(=O)CCCC(=O)NCCC(=O)N(C)CC(=O)N(C)CC(=O)N(C)CC(=O)N(C)CC(=O)N(C)CC(=O)N(C)CC(=O)N(C)CC(=O)N(C)CC(=O)N(C)CC(=O)N(C)CC(=O)N[C@@H](C)N[C@@H](CCCCNC(=N)N)C(=O)N[C@@H](CC(=O)O)C(=O)N[C@H]2CSCCC(=O)N3CN4CCC(=O)SC[C@H](NC(=O)[C@H](CC(C)C)NC(=O)[C@@H]5CCCN5C(=O)[C@H](CC(N)=O)NC(=O)[C@H](C(C)C)NC(=O)[C@H](CC(C)C)NC(=O)C5C[C@@H](O)CN5C2=O)C(=O)N[C@@H](CC(C)C)C(=O)N[C@@H](Cc2c[nH]cn2)C(=O)N2CCCC2C(=O)N[C@@H](CC(=O)O)C(=O)N[C@@H](Cc2c[nH]c5ccccc25)C(=O)N[C@@H](Cc2c[nH]c5ccccc25)C(=O)NC(CCCCNC(=N)N)C(=O)N[C@H](C(N)=O)CSCCC(=O)N(C4)C3)C(C)C)cc1)C(C)C (stereo partly specified) | – | > 57.8 h | 800 µg/mL (≈ 175 µM) | 4.4 h | 0.207 | 3.5 mL/min/kg | Active | Active | Active | 0.118 | 1 h | Non-Toxic | 0.25 L/kg
